Assay results as given in ChEMBL document CHEMBL2010774, “Cytotoxic apigenin derivatives from Chrysopogon aciculatis” (J Nat Prod, 2012).

Experiments:
Type in all cases: functional, cell-based
MCF7 = assay: Cytotoxicity against human MCF7 cells after 48 hrs by alamar blue assay; conditions: MCF7, 48 h
How it was run: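 MCF-7, a human breast cancer cell line.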

NCI-H460 = assay: Cytotoxicity against human NCI-H460 cells after 48 hrs by alamar blue assay; conditions: NCI-H460, 48 h
How it was run: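 H460, a human lung cancer cell line.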

CCRF-CEM = assay: Cytotoxicity against human CEM cells after 48 hrs by alamar blue assay
How it was run: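 CEM, a human leukemia cell line.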

HT-29 = assay: Cytotoxicity against human HT-29 cells after 48 hrs by alamar blue assay; conditions: HT-29, 48 h
How it was run: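 HT-29, a human colon cancer cell line.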

SMILES	IC50 (MCF7) [µM]	IC50 (NCI-H460) [µM]	IC50 (CCRF-CEM) [µM]	IC50 (HT-29) [µM]
COc1cc(O)c2c(=O)cc(-c3ccc(O)cc3)oc2c1[C@H]1CC(=O)[C@H](O)[C@@H](C)O1 [ACICULATINONE]	18.4	18.1	13.3	11.6
COc1cc(O)c2c(=O)cc(-c3ccc(O[C@@H]4O[C@H](CO)[C@@H](O)[C@H](O)[C@H]4O)cc3)oc2c1[C@H]1C[C@H](O)[C@H](O)[C@@H](C)O1	> 100	> 100	> 100	> 100
C[C@H]1O[C@@H](c2c(O)cc(O)c3c(=O)cc(-c4ccc(O)cc4)oc23)C[C@H](O)[C@H]1O	75	12	2.58	10
C[C@H]1O[C@@H](c2c(O)cc(O)c3c(=O)cc(-c4ccc(O)cc4)oc23)C[C@H](O)[C@@H]1O	6.35	18.2	4.42	25.3
COc1cccc2c1C(=O)c1c(O)c3c(c(O)c1C2=O)C[C@@](O)(C(=O)CO)C[C@@H]3O[C@H]1C[C@H](N)[C@H](O)[C@H](C)O1 [DOXORUBICIN]	2.5	–	–	6.04
COc1cc(O)c2c(=O)cc(-c3ccc(O)cc3)oc2c1[C@H]1C[C@H](O)[C@H](O)[C@@H](C)O1 [ACICULATIN]	3.16	46.9	2.65	26
